Data from ChEMBL document CHEMBL2093137, “WHO-TDR NTD Screening”.
In brackets after ≈: the same amount, converted by molar mass.

Assays:
[1] = WHO-TDR: Cytotoxicity; format: toxicity, cell-based; conditions: human, MRC5 cells
Plasmodium falciparum K1 = assay: WHO-TDR: Malaria; format: functional, organism-based, Homo sapiens; conditions: Erythrocyte
Summary of the method: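 Antiplasmodial potency, expressed as IC50, was measured in a whole-organism assay on intra-erythrocytic Plasmodium falciparum K1 in human red blood cells. The screened library held 10,000 diverse compounds from Life Chemicals.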

Trypanosoma cruzi = assay: WHO-TDR: Chagas disease; format: functional, organism-based, Homo sapiens; conditions: MRC5
Summary of the method: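 A diverse library of 10,000 compounds from Life Chemicals, filtered for drug-likeness and reactive groups, was screened against intracellular amastigotes of Trypanosoma cruzi Tulahuen CL2 beta-galactosidase strain. The parasites were grown in MRC-5SV2 human lung fibroblast host cells, and a reference drug served as positive control under previously published standard procedures. Antiparasitic potency is given as IC50.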

[2] = test system: Trypanosoma brucei brucei; assay: WHO-TDR: Human African Trypanosomiasis (HAT); format: functional, organism-based; conditions: Squib-427
Summary of the method: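 Antiparasitic potency is reported as IC50. The screen covered 10,000 compounds from a diverse Life Chemicals library, filtered for drug-likeness and reactive groups, tested on whole bloodstream-form Trypanosoma brucei of the Squib 427 strain.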

Leishmania infantum = assay: WHO-TDR: Leishmaniasis; format: functional, organism-based, Mus musculus; conditions: Macrophage
Summary of the method: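 Antiparasitic potency, reported as IC50, was measured against intracellular Leishmania infantum amastigotes. The parasite strain was MHOM/MA(BE)/67, and murine peritoneal macrophages served as host cells for the screen of a 10,000-compound diverse library from Life Chemicals.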

Schistosoma mansoni = assay: WHO-TDR: Schistosomiasis; format: functional; set-up: concentration or dose not given beside the values
Summary of the method: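 Activity appears as percent inhibition and as IC50. The underlying screen tested a diverse library of 10,000 compounds, supplied by Life Chemicals, on whole larval and/or adult worms of the Puerto Rican strain of Schistosoma mansoni.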

Onchocerca lienalis = assay: WHO-TDR: Onchocerciasis; format: functional; set-up: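 at 12.5 µM on microfilariae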
Summary of the method: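 Following previously published standard procedures, with reference drugs as positive controls, a diverse Life Chemicals library was tested on whole Onchocerca ochengi or Onchocerca lienalis microfilariae. The library held 10,000 compounds filtered for drug-likeness and reactive groups. Activity is recorded both as percent inhibition and as IC50.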

SMILES | IC50 [1] [µg/mL] | IC50 (Plasmodium falciparum K1) [µg/mL] | IC50 (Trypanosoma cruzi) [µg/mL] | IC50 [2] [µg/mL] | IC50 (Leishmania infantum) [µg/mL] | % Inhibition (Schistosoma mansoni) [%] | % Inhibition (Onchocerca lienalis) [%]
CCOC(=O)Cn1/c(=N/C(=O)c2ccccc2Br)sc2cc(S(C)(=O)=O)ccc21 | > 14.9 | > 14.9 | > 14.9 | > 14.9 | > 14.9 | 100 | 0
CN(C(=O)CN1CC(=O)Oc2ccccc21)c1ccc(O)cc1 | 2.96 (≈ 9.49 µM) | 2.22 (≈ 7.11 µM) | 0.548 (≈ 1.75 µM) | 2.66 (≈ 8.52 µM) | 3.03 (≈ 9.71 µM) | 0 | 20
O=C(CSc1nnc(NC(=O)COc2ccc(Cl)cc2)s1)NCc1ccco1 | 0.462 (≈ 1.05 µM) | 1.44 (≈ 3.28 µM) | 0.408 (≈ 0.93 µM) | 0.428 (≈ 0.975 µM) | 0.467 (≈ 1.06 µM) | 0 | 6.7
CN(C)CCCN(C(=O)c1ccc(Br)s1)c1nc2cc3c(cc2s1)OCCO3 | 3.06 (≈ 6.35 µM) | 2.42 (≈ 5.02 µM) | 0.933 (≈ 1.93 µM) | 5.04 (≈ 10.4 µM) | 5.04 (≈ 10.4 µM) | 0 | 6.7
CN(C)CCCN(C(=O)CCOc1ccccc1)c1nc2c(F)cccc2s1 | 1.94 (≈ 4.83 µM) | 8.18 (≈ 20.4 µM) | 0.409 (≈ 1.02 µM) | 4.25 (≈ 10.6 µM) | 4.25 (≈ 10.6 µM) | 0 | 0
CCOc1ccc2nc(N(CCN(C)C)C(=O)c3cc4ccccc4cc3OC)sc2c1 | 4.28 (≈ 9.53 µM) | 1.82 (≈ 4.04 µM) | 0.425 (≈ 0.945 µM) | 0.35 (≈ 0.779 µM) | 4.72 (≈ 10.5 µM) | 0 | 0
Cc1cc(NC(=O)CSc2ccc3nnc(-c4cccs4)n3n2)no1 | > 11.2 | 0.155 (≈ 0.416 µM) | 4.97 (≈ 13.4 µM) | > 11.2 | 4.29 (≈ 11.5 µM) | 0 | 6.7
C#CCn1/c(=N/C(=O)CN2C(=O)c3ccccc3C2=O)sc2c3ccccc3ccc21 | > 11.4 | > 11.4 | > 11.4 | > 11.4 | 0.413 (≈ 0.971 µM) | 0 | 13.3
CCOC(=O)c1c(NC(=O)C(C)n2c(-n3nc(C)cc3C)nc(CC)cc2=O)sc2c1CCC2 (stereo not given) | > 14.5 | 2.96 (≈ 6.11 µM) | 0.57 (≈ 1.18 µM) | 4.64 (≈ 9.6 µM) | 4.7 (≈ 9.71 µM) | 0 | 0
COc1ccc(Cl)cc1NC(=O)CSc1nnc(NC(=O)Cc2ccc(F)cc2)s1 | > 8.44 | > 8.44 | > 8.44 | > 8.44 | 2.73 (≈ 5.85 µM) | 100 | 0
O=C(O)CCCCCN1C(=O)/C(=C\c2ccccc2O)SC1=S | > 10.5 | > 10.5 | 0.653 (≈ 1.86 µM) | 4.06 (≈ 11.5 µM) | > 10.5 | 0 | 6.7
CN(C)CCCN(C(=O)c1ccc(N(C)C)cc1)c1nc2ccc(F)cc2s1 | 4.1 (≈ 10.2 µM) | 0.324 (≈ 0.809 µM) | 4.49 (≈ 11.2 µM) | 0.435 (≈ 1.09 µM) | 4.24 (≈ 10.6 µM) | 0 | 0
O=C(CSc1nnc(NC(=O)COc2ccc(Cl)cc2)s1)NCC1CCCO1 (stereo not given) | 3.54 (≈ 7.99 µM) | 3.42 (≈ 7.71 µM) | 0.416 (≈ 0.939 µM) | 2 (≈ 4.52 µM) | 0.466 (≈ 1.05 µM) | 0 | 13.3
CCNc1cc(C)nc(Nc2ccc(NC(=O)CC3CCCC3)cc2)n1 | 3.23 (≈ 9.13 µM) | 2.4 (≈ 6.79 µM) | 0.299 (≈ 0.846 µM) | 3.39 (≈ 9.6 µM) | 3.43 (≈ 9.71 µM) | 66.7 | -1
Fc1ccccc1CSc1ccc(-c2ccccn2)nn1 | > 8.92 | > 8.92 | > 8.92 | > 8.92 | > 8.92 | 8.3 | 97
CCOc1ccc(C(=O)Nc2nc3c(Cl)ccc(Cl)c3s2)cc1 | > 11 | > 11 | > 11 | > 11 | > 11 | 100 | 33.34
CC(C)c1ccc2nc(NC(=O)c3ccc(C#N)cc3)sc2c1 | > 7 | > 7 | > 7 | 0.312 (≈ 0.971 µM) | > 7 | 0 | 0
CCNc1cc(C)nc(Nc2ccc(NS(=O)(=O)c3ccc4nc(C)sc4c3)cc2)n1 | 0.543 (≈ 1.19 µM) | 1.18 (≈ 2.6 µM) | 0.404 (≈ 0.889 µM) | 4.31 (≈ 9.49 µM) | > 13.6 | 58.3 | 33.4
COc1ccccc1N1CCN(C(CNS(=O)(=O)c2cccs2)c2cccnc2)CC1 (stereo not given) | > 13.8 | 6.66 (≈ 14.5 µM) | 0.559 (≈ 1.22 µM) | > 13.8 | > 13.8 | 0 | 66.7
CN(C)CCCN(C(=O)c1ccc(S(=O)(=O)N(C)C2CCCCC2)cc1)c1nc2c(F)cccc2s1 | 3.08 (≈ 5.78 µM) | 3.44 (≈ 6.46 µM) | 5.16 (≈ 9.69 µM) | 5.59 (≈ 10.5 µM) | 5.53 (≈ 10.4 µM) | 0 | 0
CC(C)(C)c1ccc(C(=O)Nc2sccc2C(N)=O)cc1 | 4.3 (≈ 14.2 µM) | 2.68 (≈ 8.87 µM) | 2.41 (≈ 7.98 µM) | 0.633 (≈ 2.09 µM) | 1.95 (≈ 6.46 µM) | 0 | 13.3
O=S(=O)(NCC(c1cccnc1)N1CCN(c2ccccc2F)CC1)c1cc(F)ccc1F (stereo not given) | > 14.3 | 4.27 (≈ 8.96 µM) | 0.265 (≈ 0.556 µM) | 4.74 (≈ 9.95 µM) | > 14.3 | 0 | 0
O=C(CSc1ccc2nnc(-c3ccncc3)n2n1)c1ccc(Cl)cc1 | 4.28 (≈ 11.2 µM) | 1.82 (≈ 4.75 µM) | 0.425 (≈ 1.11 µM) | 0.35 (≈ 0.917 µM) | 4.72 (≈ 12.4 µM) | 0 | 0
CCOC(=O)c1c(NC(=O)C2COc3ccccc3O2)sc2c1CC(C)(C)NC2(C)C (stereo not given) | 5.73 (≈ 12.9 µM) | 4.01 (≈ 9.02 µM) | 4.1 (≈ 9.22 µM) | 0.396 (≈ 0.891 µM) | 4.22 (≈ 9.49 µM) | 91.7 | 0
O=C(Nc1ccc2c(c1)OCCO2)c1oc2ccccc2c1NC(=O)C1c2ccccc2Oc2ccccc21 | > 15.6 | 5.04 (≈ 9.72 µM) | > 15.6 | > 15.6 | 5.04 (≈ 9.71 µM) | 100 | 0
